Reference: ChEMBL document CHEMBL3045276, “Synthesis and biological activity of some novel trifluoromethyl-substituted 1,2,4-triazole and bis(1,2,4-triazole) Mannich bases containing piperazine rings” (2010)

Tests used:
Assay type in all cases: functional
[1] = system: Echinochloa crus-galli; assay: Herbicidal activity against Echinochloa crus-galli (barnyard grass) assessed as inhibition of seedling growth at 10 ug/mL at 28 degC
Outline: (§1)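 Ten barnyardgrass seeds placed in cup over glass beads and filter paper holding 5 mL aqueous test solution (emulsified if needed); germinated 65 h at 28 ± 1 °C under light. Mean above-ground seedling height per cup measured; inhibition percentage derived.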

[2] = system: Brassica rapa subsp. oleifera; assay: Herbicidal activity against Brassica rapa subsp. oleifera assessed as inhibition of root growth at 100 ug/mL at 28 degC
Outline: (§2)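 Rape seeds soaked 4 h in distilled water, then 15 per 6 cm dish on filter paper wetted with 2 mL aqueous test solution (emulsified if needed); germinated 65 h at 28 ± 1 °C in darkness. Mean length of 10 roots per dish measured; percentage inhibition calculated against distilled-water check.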

[3] = system: Pseudoperonospora cubensis; assay: Fungicidal activity against Pseudoperonospora cubensis in cucumber plant two seed leaves stage assessed as control efficacy from disease indices at 500 ug/mL at 18 to 30 degC and above 80%RH relative to control; conditions: read-out: GI
Outline: (§3)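 Cucumber seeds germinated (soaked 2 h in water at 50 °C, kept moist 24 h at 28 °C) and grown in 1:1 vermiculite/peat; two-seed-leaf plants sprayed at 500 μg/mL, then inoculated 2 h later by spraying conidial (C. cassiicola, A. citrullina, P. cubensis), bacterial (P. syringae) or mycelial (S. sclerotiorum) suspension. Held 18-30 °C, >80% RH; four repeats; control efficacy = (CK−PT)/CK×100 from disease indices once untreated plants fully symptomatic.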

[4] = system: Echinochloa crus-galli; assay: Herbicidal activity against Echinochloa crus-galli (barnyard grass) assessed as inhibition of seedling growth at 100 ug/mL at 28 degC; outline: as §1
[5] = system: Sclerotinia sclerotiorum; assay: Fungicidal activity against Sclerotinia sclerotiorum in cucumber plant two seed leaves stage assessed as control efficacy from disease indices at 500 ug/mL at 18 to 30 degC and above 80%RH relative to control; conditions: read-out: GI; outline: as §3
[6] = system: Corynespora cassiicola; assay: Fungicidal activity against Corynespora cassiicola in cucumber plant two seed leaves stage assessed as control efficacy from disease indices at 500 ug/mL at 18 to 30 degC and above 80%RH relative to control; conditions: read-out: GI; outline: as §3
[7] = system: Ascochyta; assay: Fungicidal activity against Ascochyta […] in cucumber plant two seed leaves stage assessed as control efficacy from disease indices at 500 ug/mL at 18 to 30 degC and above 80%RH relative to control; conditions: read-out: GI; outline: as §3
[8] = system: Pseudomonas amygdali pv. lachrymans; assay: Fungicidal activity against Pseudomonas syringae pv. lachrymans in cucumber plant two seed leaves stage assessed as control efficacy from disease indices at 500 ug/mL at 18 to 30 degC and above 80%RH relative to control; conditions: read-out: GI; outline: as §3
[9] = system: Brassica rapa subsp. oleifera; assay: Herbicidal activity against Brassica rapa subsp. oleifera assessed as inhibition of root growth at 10 ug/mL at 28 degC; outline: as §2

Fc1ccccc1/C=N/n1c(C(F)(F)F)nn(CN2CCN(c3ncccn3)CC2)c1=S
inhibition at 10 µg/mL [1]: 9.9%
inhibition at 100 µg/mL [2]: 74.5%
inhibition of growth at 500 µg/mL [3]: 64.9%
inhibition at 100 µg/mL [4]: 15.3%
inhibition of growth at 500 µg/mL [5]: 47.3%
inhibition of growth at 500 µg/mL [6]: 40.3%
inhibition of growth at 500 µg/mL [7]: 61.3%
inhibition of growth at 500 µg/mL [8]: 45.4%
inhibition at 10 µg/mL [9]: 70.8%
